Assay [1] has as its target T1, Voltage-gated L-type calcium channel (Rattus norvegicus, UniProt P22002+Q02485+P27732). Put plainly: Ability to inhibit [3H]nitrendipine binding to the calcium channel receptor(CCR) in rat cerebral cortex homogenate. The format is tissue-based.
Assay [2] concerns the target T2, Translocator protein (Rattus norvegicus, UniProt P16257). Put plainly: Ability to inhibit [3H]-PK 11195 binding to peripheral-type benzodiazepine receptor(PBR) in rat cerebral cortex homogenate. Particulars: for pIC50: read-out: IC50; call rule not given here. The class given is tissue-based.
Assay [3] has as its target T2, Translocator protein. Put plainly: Ability to inhibit [3H]-PK 11195 binding to peripheral-type benzodiazepine receptor(PBR) in rat cerebral cortex homogenate; Not active. The class given is tissue-based.
In assay [4] the target is T3, Voltage-dependent L-type calcium channel subunit alpha-1C (Rattus norvegicus, UniProt P22002). Put plainly: Ability to inhibit [3H]nitrendipine binding to the L-type calcium channel receptor(CCR) in rat heart homogenate. The class given is tissue-based. An outline of the steps: (§1)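 Rat hearts perfused through the aorta with ice-cold saline, then homogenised in 50 mM Na-HEPES pH 7.4, filtered through cheesecloth and washed five times. Incubated 90 min at 0 °C in the dark with 3×10^-10 M [3H]nitrendipine; compounds in 5% DMSO. IC50 by log-probit analysis of six displacer concentrations in triplicate.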

The species entered for assay [5] is Cavia porcellus. Put plainly: [Ca2+] antagonistic activity on K+ depolarized guinea pig aortic strips (at 5(10e-5) M). The class given is functional, Aorta. An outline of the steps:
(§2)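 Guinea pig aortic strips under 1 g resting force, equilibrated 1 h in PSS, then contracted with 80 mmol/L KCl. At plateau (~30 min), compounds in DMSO added cumulatively at 0.1–50 μmol/L and relaxation recorded.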

The species named for assay [6] is Cavia porcellus. Description: Percent decrease of negative chronotropic activity on isolated guinea pig spontaneously beating right atrium at 1*10e-4 M. The format is functional, Cardiac atrium.
Assay [7] has as its target T1, Voltage-gated L-type calcium channel. Description: (§3) Inhibition of [3H]nitrendipine binding to L-type calcium channel receptor(CCR) in rat cerebral cortex homogenate. The format is tissue-based. The procedure, abridged:
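Male Sprague–Dawley rat cortex homogenised in 50 mM Na-HEPES pH 7.4, washed five times, pellet stored at -70 °C. Incubated 90 min at 0 °C in the dark with 3×10^-10 M [3H]nitrendipine; compounds dissolved in 5% DMSO. Filtration, scintillation counting. IC50 by log-probit analysis of six displacer concentrations in triplicate.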

For assay [8], the species on record is Cavia porcellus. Description: Activity of inotropic negative potency on stimulated guinea pig left atrium. The class given is functional. Particulars: Cardiac atrium, read-out: ED50 (the source's name). An outline of the steps: (§4)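 Guinea pig atria (300–400 g, either sex) in oxygenated Tyrode at 35 °C, pH 7.4. Right atria beat spontaneously; left atria paced at 1 Hz. Isometric force recorded after 45–60 min stabilisation. Cumulative concentrations 0.1–50 μmol/L in DMSO (bath ≤0.3%). Potency from log concentration–response curves by probit analysis, n = 6–8.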

The species entered for assay [9] is Cavia porcellus. Put plainly: Percent decrease of negative inotropic activity on isolated guinea pig left atrium at 1*10e-5 M. The class given is functional, Cardiac atrium. The procedure, abridged: as §4
Assay [10] concerns the target T3, Voltage-dependent L-type calcium channel subunit alpha-1C. Description: Ability to inhibit [3H]nitrendipine binding to the L-type calcium channel receptor(CCR) in rat heart homogenate. The format is tissue-based. The procedure, abridged:
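Rat heart perfused via aorta with ice-cold saline, homogenized in 50 mM Na-HEPES pH 7.4, filtered through cheesecloth, washed five times at 48000g, and stored at -70 °C. Homogenate incubated 90 min at 0 °C in the dark with 3×10^-10 M [3H]nitrendipine; compounds in 5% DMSO. Bound counts taken after filtration. IC50 by log-probit from six concentrations in triplicate.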

The species named for assay [11] is Cavia porcellus. Put plainly: Activity of chronotropic negative potency on guinea pig spontaneously beating right atrium. The class given is functional, Cardiac atrium. An outline of the steps: as §4
Assay [12] is filed under the species Cavia porcellus. Description: Percent decrease of negative inotropic activity on isolated guinea pig left atrium at 5*10e-5 M. The format is functional, Cardiac atrium. The procedure, abridged:
as §4

Assay [13] is filed under the species Cavia porcellus. Put plainly: Percent decrease of negative chronotropic activity on isolated guinea pig spontaneously beating right atrium at 1*10e-5 M. The format is functional, Cardiac atrium. The procedure, abridged: as §4
The species entered for assay [14] is Cavia porcellus. Put plainly: IC50 activity of [Ca2+] antagonistic potency on K+ depolarized guinea pig aortic strips. Particulars: Aorta. The class given is functional. An outline of the steps:
as §2

The species entered for assay [15] is Cavia porcellus. Put plainly: [Ca2+] antagonistic activity on K+ depolarized guinea pig aortic strips (at 5(10e-5) M). The class given is functional, Aorta. The procedure, abridged: as §2
For assay [16], the target named is T1, Voltage-gated L-type calcium channel. The description is as §3. The format is tissue-based. The procedure, abridged:
(§5)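 Male Sprague–Dawley rat cortex homogenised in 50 mM Na-HEPES pH 7.4, washed five times, pellet stored at -70 °C. Incubated 90 min at 0 °C in the dark with 3×10^-10 M [3H]nitrendipine; compounds dissolved in 5% DMSO. Filtration, scintillation counting. IC50 by log-probit analysis of six displacer concentrations in triplicate. Ki by Prusoff's equation using Kd 0.25 nM.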
This is another data set of the same source.

Assay [17] has the same target. Description: Ability to inhibit [3H]nitrendipine binding to the calcium channel receptor(CCR) in rat cerebral cortex homogenate; Not active. The format is tissue-based. An outline of the steps:
as §5

Assay [18] addresses T3, Voltage-dependent L-type calcium channel subunit alpha-1C. Put plainly: Ability to inhibit [3H]nitrendipine binding to the L-type calcium channel receptor(CCR) in rat heart homogenate; Not active. The class given is tissue-based. An outline of the steps: as §1
For assay [19], the species on record is Cavia porcellus. Description: Activity of chronotropic negative potency on guinea pig spontaneously beating right atrium. The format is functional, Cardiac atrium. An outline of the steps: as §4
Assay [20] is filed under the species Cavia porcellus. Description: [Ca2+] antagonistic activity on K+ depolarized guinea pig aortic strips at 5*10e-5 M. The class given is functional, Aorta. The procedure, abridged: as §2
The species entered for assay [21] is Cavia porcellus. Description: Percent decrease of negative chronotropic activity on isolated guinea pig spontaneously beating right atrium at 1*10e-6 M. The format is functional, Cardiac atrium. The procedure, abridged: as §4
The species entered for assay [22] is Cavia porcellus. Description: [Ca2+] antagonistic activity on K+ depolarized guinea pig aortic strips at 10e-4 M. The format is functional. The settings on record: Aorta.
The species entered for assay [23] is Cavia porcellus. Put plainly: Activity of inotropic negative potency on stimulated guinea pig left atrium. The class given is functional. Particulars: Cardiac atrium, read-out: ED50 (the source's name). The procedure, abridged: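 Isolated left atria from guinea pigs (300–400 g, either sex), Tyrode PSS gassed with 95% O2–5% CO2, 35 °C, pH 7.4, driven at 1 Hz by rectangular pulses; isometric force recorded after 45–60 min stabilization.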

23 compounds from ChEMBL document CHEMBL1129246, “Cardiovascular characterization of pyrrolo[2,1-d][1,5]benzothiazepine derivatives binding selectively to the peripheral-type benzodiazepine receptor (PBR): from dual PBR affinity and calcium antagonist activity to novel and selective calcium entry blockers” (J Med Chem, 1996) can be followed below.

Structures are written as SMILES. pEC50, pIC50: −log10 of the molar value.

A word on the IC50: it is the concentration that gives 50% inhibition. On to `COc1ccc(C2=C(OC(C)=O)c3cccn3-c3cc(Cl)ccc3S2)cc1`, for which, in assay [1], the 50% inhibitory concentration (IC50) turned out to be 132 nM.
By pIC50 is commonly meant the negative decadic logarithm of the IC50, by convention in mol/L. For the compound `CC(=O)OC1=C(c2ccccc2)Sc2ccccc2-n2c(CN(C)C)ccc21`, on Translocator protein [2], the pIC50 was < 5.70.
As for `COc1ccc(C2=C(OC(=O)c3cc(OC)c(OC)c(OC)c3)c3cccn3-c3cc(C(F)(F)F)ccc3S2)cc1`, the IC50 result on Translocator protein [3] is “Not Active”.
Take `CCCCC(=O)OC1=C(c2ccccc2)Sc2ccccc2-n2cccc21`: the pIC50 in assay [4] is 6.21.
The Inhibition is the relative decrease from the control value, in per cent. Low values mean a response near the control, high ones a response far below the control. As usually defined, the Ki is a measure of affinity in units of concentration, obtained from inhibition or displacement. With `COc1ccc(C2Sc3ccccc3-n3c(CN(C)C)ccc32)cc1` (stereo unspecified), the pIC50 was < 5.70 on Translocator protein [2] and 7.77 in assay [10]. The compound further yielded an Inhibition in the assay filed under Cavia porcellus [5] of 10%. For the same compound, the Decrease is 30% in the assay listed under Cavia porcellus [6] and 75% in the assay filed under Cavia porcellus [9]. The Ki in [7] came out at 0.19 nM. In the assay listed under Cavia porcellus [8], the pEC50 was 6.09.
Regarding `CCCC(=O)OC1=C(c2ccccc2)Sc2ccccc2-n2cccc21`, the IC50 in assay [1] turned out to be 4.88 nM.
`CC(=O)OC1=C(c2ccccc2)Sc2ccc(Cl)cc2-n2cccc21`: the pIC50 on Translocator protein [2] was 6.25. The IC50 in assay [1] amounted to 150 nM.
Regarding `CC(=O)OC1=C(c2ccccc2)Sc2ccc(Cl)cc2-n2c(CN(C)C)ccc21`, the negative logarithm of the IC50 (pIC50) at Translocator protein [2] is < 5.70. Also, the concentration for half-maximal inhibition (IC50) in [1] is 960 nM.
The compound `COc1ccc([C@H]2Sc3ccccc3-n3c(CN(C)C)ccc3[C@H]2OC(C)=O)cc1` came in with an ED30 in the assay filed under Cavia porcellus [11] of 1500 nM. The compound further came in with an Inhibition in the assay listed under Cavia porcellus [5] of 56%. Further, the Decrease in the assay listed under Cavia porcellus [12] is given as 87%; in the assay filed under Cavia porcellus [13] it was 90%. This compound also had a negative-log IC50 (pIC50) in the assay listed under Cavia porcellus [14] of 5.35. In addition, in the assay filed under Cavia porcellus [8], the pEC50 was 6.15. Also, the half-inhibitory concentration (IC50) in [1] was found to be 136 nM.
In the case of `COc1ccc(C2=C(OC(C)=O)c3ccc(CN(C)C)n3-c3cc(Cl)ccc3S2)cc1`, the pIC50 on Translocator protein [2] is < 5.70.
For the compound `COc1ccc(C2=C(OC(=O)c3cc(OC)c(OC)c(OC)c3)c3cccn3-c3cc(Cl)ccc3S2)cc1`, the IC50 entry at Translocator protein [2] is listed as “Not Active”.
In turn, `CC(=O)O[C@@H]1c2ccc(CN(C)C)n2-c2cccc(Cl)c2S[C@@H]1c1ccccc1` returned an Inhibition in the assay listed under Cavia porcellus [15] of 32%. Besides, the ED30 in the assay filed under Cavia porcellus [11] turned out to be 850 nM. Also, in the assay filed under Cavia porcellus [12], the Decrease turned out to be 41%. Besides, the pIC50 in [4] is 7.92. Besides, in assay [16], the Ki was 13 nM.
Take `CC(=O)O[C@@H]1c2ccc(CN(C)C)n2-c2cc(C(F)(F)F)ccc2S[C@@H]1c1ccccc1`: the IC50 in assay [1] turned out to be 300 nM.
Consider `CC(=O)O[C@@H]1c2ccc(CN(C)C)n2-c2cc(Cl)ccc2S[C@@H]1c1ccccc1`, for which the IC50 in assay [17] is 1230 nM; in assay [18] it was “Not Active”.
As for `CCCC(=O)OC1=C(c2ccc(OC)cc2)Sc2ccccc2-n2cccc21`, in assay [4], the pIC50 was 6.82. Further, the IC50 in assay [1] is 16 nM.
The compound `COc1ccc([C@H]2Sc3ccc(Cl)cc3-n3c(CN(C)C)ccc3[C@H]2OC(C)=O)cc1` registered an Inhibition in the assay filed under Cavia porcellus [15] of 40%. In addition, the Decrease in the assay listed under Cavia porcellus [12] amounted to 83%; in the assay listed under Cavia porcellus [13], 61%. The same compound gave an ED30 in the assay listed under Cavia porcellus [19] of 880 nM. The pEC50 in the assay listed under Cavia porcellus [8] is 6.18. Also, the IC50 in [1] turned out to be 3.3 nM. The Ki in [16] is reported as 1.5 nM.
For the compound `CC(=O)O[C@@H]1c2ccc(CN(C)C)n2-c2ccccc2S[C@@H]1c1ccccc1`, the IC50 in assay [1] turned out to be 5200 nM.
Take `COc1ccc(C2=C(OC(C)=O)c3cccn3-c3ccccc3S2)cc1`: the Decrease is listed as 86% in the assay listed under Cavia porcellus [12] and 26% in the assay listed under Cavia porcellus [13]. Moreover, the pIC50 in assay [4] was 6.47. Also, the pEC50 in the assay listed under Cavia porcellus [8] is 6.51. In the assay listed under Cavia porcellus [20], the Inhibition worked out at 27%. The IC50 in assay [1] was 0.13 nM.
The inhibition is the change of the read-out against control, counted positive when it falls. Low readings indicate a weak effect, high ones a strong effect. Consider `COc1ccc([C@@H]2Sc3ccccc3N(CCN(C)C)C(=O)[C@@H]2OC(C)=O)cc1` [DILTIAZEM], for which, in the assay listed under Cavia porcellus [19], the ED30 worked out at 70 nM. For the same compound, the results for the Decrease in the assay filed under Cavia porcellus [9] and in the assay filed under Cavia porcellus [21] were 78% and 94%, respectively. Further, in the assay filed under Cavia porcellus [22], 100 µM produced 88% inhibition. In addition, the pEC50 in the assay listed under Cavia porcellus [23] was 6.10.
On to `COc1ccc(C2=C(OC(C)=O)c3cccn3-c3cc(C(F)(F)F)ccc3S2)cc1`, for which the results for the IC50 (in [1]; at Translocator protein [3]) were > 2000 nM and “Not Active”, respectively.
In the case of `CC(=O)OC1=C(c2ccccc2)Sc2ccccc2-n2cccc21`, in [4], the pIC50 is 6.66. In assay [1], the IC50 is reported as 6 nM.
As to `COc1ccc(C2=C(OC(=O)N(C)C)c3cccn3-c3ccccc3S2)cc1`, the IC50 entry in assay [18] was “Not Active”; in [1] it was 420 nM.
`COc1ccc(C2=C(OC(=O)c3cc(OC)c(OC)c(OC)c3)c3cccn3-c3ccccc3S2)cc1`: the IC50 entry on Translocator protein [3] was “Not Active”.
